Measurements published in ChEMBL document CHEMBL1799988, “Novel chalcone derivatives as potent Nrf2 activators in mice and human lung epithelial cells” (J Med Chem, 2011).
Each block holds one molecule with its values, some of them ahead of it. Activity calls are given as the source filed them. The rule behind the calls is not given here.

Columns and labels:
[1] = biological target: T1, Nuclear factor erythroid 2-related factor 2 (Homo sapiens) (UniProt Q16236); assay: Induction of Nrf2-mediated NQO1 gene expression in human BEAS2B cells at […] 24 hrs by RT-PCR analysis; type: functional, cell-based
T1 sequence (whole entry): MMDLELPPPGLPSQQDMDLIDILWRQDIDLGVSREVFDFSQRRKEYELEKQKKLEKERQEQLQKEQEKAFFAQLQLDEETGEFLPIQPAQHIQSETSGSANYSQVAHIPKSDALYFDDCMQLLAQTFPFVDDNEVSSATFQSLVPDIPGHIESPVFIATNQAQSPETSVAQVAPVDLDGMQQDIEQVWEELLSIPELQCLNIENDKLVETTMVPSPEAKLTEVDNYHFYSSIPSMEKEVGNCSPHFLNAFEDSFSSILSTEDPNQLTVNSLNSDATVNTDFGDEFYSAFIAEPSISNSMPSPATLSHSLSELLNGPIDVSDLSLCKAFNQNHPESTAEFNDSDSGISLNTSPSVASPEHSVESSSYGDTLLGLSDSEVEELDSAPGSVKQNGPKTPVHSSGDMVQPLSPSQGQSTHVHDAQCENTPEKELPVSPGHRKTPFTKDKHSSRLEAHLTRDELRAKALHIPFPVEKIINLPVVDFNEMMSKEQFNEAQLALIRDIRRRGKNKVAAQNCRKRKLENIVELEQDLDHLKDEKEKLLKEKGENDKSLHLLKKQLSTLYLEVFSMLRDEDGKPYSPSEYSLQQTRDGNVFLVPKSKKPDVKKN
Outline: (§1)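 Beas-2B cells co-incubated with 10 µM compound with or without N-acetylcysteine (10 mM); cells harvested 24 h later. GCLM, NQO1 and HO-1 mRNA quantified by TaqMan qRT-PCR, normalized to β-actin. Representative of 3 independent experiments, triplicate wells.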

[2] = biological target: T1, Nuclear factor erythroid 2-related factor 2 (Homo sapiens); assay: Induction of Nrf2-mediated GCLM gene expression in human BEAS2B cells at […] 24 hrs by RT-PCR analysis; type: functional, cell-based; outline: as §1
[3] = biological target: T1, Nuclear factor erythroid 2-related factor 2 (Homo sapiens); assay: Induction of Nrf2-mediated HO1 gene expression in human BEAS2B cells at […] 24 hrs by RT-PCR analysis; type: functional, cell-based; outline: as §1
[4] = test system: Mus musculus; assay: Induction of Nrf2-mediated GCLM gene expression in small intestine of C57BL/6 mouse at 50 mg/kg, po administered as single dose measured after 24 hrs by RT-PCR analysis related to control; type: functional
Outline: (§2)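 Male C57BL/6 mice (7 weeks, AIN 76A diet; n=4) given a single 50 mg/kg oral gavage of compound, sulforaphane, or vehicle (10% DMSO + 10% Cremophor EL + 80% PBS). Small intestine harvested 24 h later; GCLM and NQO1 mRNA measured by TaqMan qRT-PCR with β-actin normalization.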

[5] = biological target: T1, Nuclear factor erythroid 2-related factor 2 (Homo sapiens); assay: Induction of Nrf2-mediated GCLM gene expression in human BEAS2B cells at 10 uM after 24 hrs by RT-PCR analysis in presence of 10 mM N-acetylcysteine; type: functional, cell-based; outline: as §1
[6] = test system: Mus musculus; assay: Induction of Nrf2-mediated NQO1 gene expression in small intestine of C57BL/6 mouse at 50 mg/kg, po administered as single dose measured after 24 hrs by RT-PCR analysis related to sulforaphane; type: functional; outline: as §2
[7] = biological target: T1, Nuclear factor erythroid 2-related factor 2 (Homo sapiens); assay: Induction of Nrf2-mediated GCLM mRNA expression in human BEAS2B cells after 24 hrs by RT-PCR analysis; type: functional, cell-based
Outline: (§3)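 Beas-2B cells exposed for 24 h to 2.5, 5, 10 or 20 µM compound in DMSO (final ≤0.1%), sulforaphane as comparator. GCLM, NQO1 and HO1 mRNA measured by TaqMan qRT-PCR, normalized to β-actin. Representative of 3 independent experiments, triplicate wells.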

[8] = Cytotoxicity against human BEAS2B cells assessed as cell viability at 20 uM after 24 hrs by MTT assay relative to sulforaphane; type: cell-based; conditions: beas-2b
Outline: (§4)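 Beas-2B cells treated with compound or DMSO vehicle (0.1%) for 24 h; MTT (5 mg/ml in serum-free medium) added for the last 4 h, formazan dissolved in DMSO after PBS wash, absorbance read at 570 nm. Viability also checked by trypan blue exclusion.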

[9] = biological target: T1, Nuclear factor erythroid 2-related factor 2 (Homo sapiens); assay: Induction of Nrf2-mediated NQO1 mRNA expression in human BEAS2B cells after 24 hrs by RT-PCR analysis; type: functional, cell-based; outline: as §3
[10] = biological target: T1, Nuclear factor erythroid 2-related factor 2 (Homo sapiens); assay: Induction of Nrf2-mediated HO1 mRNA expression in human BEAS2B cells at 10 uM after 48 hrs by RT-PCR analysis relative to sulforaphane; type: functional, cell-based
Outline: (§5)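 Time course in Beas-2B cells at 10 µM compound: GCLM, NQO1 and HO-1 mRNA measured 6, 12, 24 and 48 h after treatment by TaqMan qRT-PCR, β-actin normalization. Representative of 3 independent experiments, triplicate wells.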

[11] = biological target: T1, Nuclear factor erythroid 2-related factor 2 (Homo sapiens); assay: Induction of Nrf2-mediated GCLM mRNA expression in human BEAS2B cells at 10 uM after 48 hrs by RT-PCR analysis; type: functional, cell-based; outline: as §5
[12] = biological target: T1, Nuclear factor erythroid 2-related factor 2 (Homo sapiens); assay: Induction of Nrf2-mediated NQO1 gene expression in human BEAS2B cells at 10 uM after 16 hrs by RT-PCR analysis relative to untreated control; type: functional, cell-based
Outline: (§6)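 Beas-2B cells (DMEM:F12, 10% FBS) plated 24 h, then exposed to 10 µM compound in DMSO (final ≤0.1%) for 16 h; sulforaphane as positive control. Total RNA extracted, reverse transcribed with random hexamers, GCLM and NQO1 mRNA quantified by TaqMan qRT-PCR, fold change vs DMSO. Representative of 3 independent experiments, quadruplicate wells.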

[13] = test system: Mus musculus; assay: Induction of Nrf2-mediated GCLM gene expression in small intestine of C57BL/6 mouse at 50 mg/kg, po administered as single dose measured after 24 hrs by RT-PCR analysis related to sulforaphane; type: functional; outline: as §2
[14] = biological target: T1, Nuclear factor erythroid 2-related factor 2 (Homo sapiens); assay: Induction of Nrf2-mediated NQO1 mRNA expression in human BEAS2B cells at 10 uM after 24 hrs by RT-PCR analysis relative to sulforaphane; type: functional, cell-based
[15] = biological target: T1, Nuclear factor erythroid 2-related factor 2 (Homo sapiens); assay: Induction of Nrf2-mediated GCLM mRNA expression in human BEAS2B cells at 10 uM after 6 hrs by RT-PCR analysis; type: functional, cell-based; outline: as §5
[16] = biological target: T1, Nuclear factor erythroid 2-related factor 2 (Homo sapiens); assay: Induction of Nrf2-mediated HO1 mRNA expression in human BEAS2B cells at 10 uM after 6 hrs by RT-PCR analysis relative to sulforaphane; type: functional, cell-based; outline: as §5
[17] = test system: Mus musculus; assay: Induction of Nrf2-mediated NQO1 gene expression in small intestine of C57BL/6 mouse at 50 mg/kg, po administered as single dose measured after 24 hrs by RT-PCR analysis related to control; type: functional; outline: as §2
[18] = biological target: T1, Nuclear factor erythroid 2-related factor 2 (Homo sapiens); assay: Induction of Nrf2-mediated NQO1 mRNA expression in human BEAS2B cells at 10 uM after 48 hrs by RT-PCR analysis relative to sulforaphane; type: functional, cell-based; outline: as §5
[19] = biological target: T1, Nuclear factor erythroid 2-related factor 2 (Homo sapiens); assay: Induction of Nrf2-mediated NQO1 mRNA expression in human BEAS2B cells at 20 uM after 24 hrs by RT-PCR analysis
[20] = biological target: T1, Nuclear factor erythroid 2-related factor 2 (Homo sapiens); assay: Induction of Nrf2-mediated HO1 gene expression in human BEAS2B cells at 10 uM after 24 hrs by RT-PCR analysis in presence of 10 mM N-acetylcysteine; type: functional, cell-based; outline: as §1
[21] = biological target: T1, Nuclear factor erythroid 2-related factor 2 (Homo sapiens); assay: Induction of Nrf2-mediated HO1 mRNA expression in human BEAS2B cells at 10 uM after 24 hrs by RT-PCR analysis relative to sulforaphane; type: functional, cell-based
[22] = biological target: T1, Nuclear factor erythroid 2-related factor 2 (Homo sapiens); assay: Induction of Nrf2-mediated GCLM mRNA expression in human BEAS2B cells at 20 uM after 24 hrs by RT-PCR analysis; type: functional, cell-based; outline: as §3
[23] = biological target: T1, Nuclear factor erythroid 2-related factor 2 (Homo sapiens); assay: Induction of Nrf2-mediated GCLM gene expression in human BEAS2B cells at 10 uM after 16 hrs by RT-PCR analysis relative to untreated control; type: functional, cell-based; outline: as §6
[24] = biological target: T1, Nuclear factor erythroid 2-related factor 2 (Homo sapiens); assay: Induction of Nrf2-mediated NQO1 gene expression in human BEAS2B cells at 10 uM after 24 hrs by RT-PCR analysis in presence of 10 mM N-acetylcysteine; type: functional, cell-based; outline: as §1
[25] = biological target: T1, Nuclear factor erythroid 2-related factor 2 (Homo sapiens); assay: Induction of Nrf2-mediated HO1 mRNA expression in human BEAS2B cells after 24 hrs by RT-PCR analysis; type: functional, cell-based; outline: as §3
[26] = biological target: T1, Nuclear factor erythroid 2-related factor 2 (Homo sapiens); assay: Induction of Nrf2-mediated NQO1 gene expression in human BEAS2B cells overexpressing ARE luciferase reporter plasmid after 16 hrs by chemiluminescence assay; type: functional, cell-based
Outline: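 Beas-2B cells stably transfected with NQO1-ARE luciferase reporter (blasticidin 6 µg/ml selection) seeded at 10,000 cells/well for 16 h, then exposed to graded compound concentrations or DMSO for 16 h. Luciferase activity read by chemiluminescence as relative luminescence intensity. Representative of 3 independent experiments, quadruplicate wells.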

[27] = Cytotoxicity against human BEAS2B cells assessed as cell viability after 24 hrs by MTT assay; type: cell-based, BEAS-2B; design: concentration or dose not given beside the values; conditions: read-out: Activity; outline: as §4

Activity [1]: inactive | Activity [2]: inactive | Activity [3]: inactive
Structure (SMILES): CC(=O)N[C@@H](CS)C(=O)O

Activity [5]: Active | Activity [7]: Dose-dependent effect | Activity [9]: Dose-dependent effect | Activity [10]: inactive | Activity [11]: inactive | fold change (FC) [12]: 4.6 | Activity [14]: Active | fold change (FC) [15]: 7 | fold change (FC) [16]: 150 | Activity [18]: Active | fold change (FC) [19]: 10 | Activity [20]: Active | fold change (FC) [21]: 6 | fold change (FC) [22]: 5 | fold change (FC) [23]: 4.5 | Activity [24]: Active | Activity [25]: Dose-dependent effect | Activity [26]: Dose-dependent effect
Structure (SMILES): COc1ccccc1C(=O)/C=C/c1ccccc1C(F)(F)F
fold change (FC) [4]: 6 | fold change (FC) [6]: 5 | Activity [8]: Non-toxic | fold change (FC) [13]: 3 | fold change (FC) [17]: 10 | viability at 24 h [27]: 101%
